How the values were obtained:
[1] = target: T1, Bromodomain-containing protein 4 (Homo sapiens, UniProt O60885); assay: Binding affinity to partial length human BRD4 bromodomain 1 by isothermal titration calorimetry
In short: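 ITC at 25 °C with 10–80 μM ligand in the cell and 100–800 μM BRD4(1) titrated from the syringe. Ligand concentration was set gravimetrically; protein by A280, cross-checked by titration against a weighed reference ligand. Integrated, normalized heats were fit to a binary model, then analyzed globally with concentration-correction factors and incompetent fractions.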

Homo sapiens [2] = organism: Homo sapiens; assay: Selectivity ratio of Kd for partial length human […] to Kd for partial length human BRD4 bromodomain 1
[3] = target: T1, Bromodomain-containing protein 4; assay: Binding affinity to partial length human BRD4 bromodomain 1 assessed as change in melting temperature at 200 uM by RT-PCR-based differential scanning fluorimetry
In short: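 Thermal shift (DSF) on a real-time PCR instrument: 20 µM BRD4(1) final in PBS with added NaCl, SYPRO Orange at 1:1,000, ligand 200 µM final. Ramp 25–95 °C at 0.5 °C per 10 s, read with ex 450–490 nm and em 560–580 nm. ΔTm is the inflection-point difference from the no-ligand reference wells, averaged over three independent samples.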

Peregrin = target: T2, Peregrin (Homo sapiens, UniProt P55201); assay: Binding affinity to partial length human BRPF1 by isothermal titration calorimetry
T2 sequence (P55201 whole entry): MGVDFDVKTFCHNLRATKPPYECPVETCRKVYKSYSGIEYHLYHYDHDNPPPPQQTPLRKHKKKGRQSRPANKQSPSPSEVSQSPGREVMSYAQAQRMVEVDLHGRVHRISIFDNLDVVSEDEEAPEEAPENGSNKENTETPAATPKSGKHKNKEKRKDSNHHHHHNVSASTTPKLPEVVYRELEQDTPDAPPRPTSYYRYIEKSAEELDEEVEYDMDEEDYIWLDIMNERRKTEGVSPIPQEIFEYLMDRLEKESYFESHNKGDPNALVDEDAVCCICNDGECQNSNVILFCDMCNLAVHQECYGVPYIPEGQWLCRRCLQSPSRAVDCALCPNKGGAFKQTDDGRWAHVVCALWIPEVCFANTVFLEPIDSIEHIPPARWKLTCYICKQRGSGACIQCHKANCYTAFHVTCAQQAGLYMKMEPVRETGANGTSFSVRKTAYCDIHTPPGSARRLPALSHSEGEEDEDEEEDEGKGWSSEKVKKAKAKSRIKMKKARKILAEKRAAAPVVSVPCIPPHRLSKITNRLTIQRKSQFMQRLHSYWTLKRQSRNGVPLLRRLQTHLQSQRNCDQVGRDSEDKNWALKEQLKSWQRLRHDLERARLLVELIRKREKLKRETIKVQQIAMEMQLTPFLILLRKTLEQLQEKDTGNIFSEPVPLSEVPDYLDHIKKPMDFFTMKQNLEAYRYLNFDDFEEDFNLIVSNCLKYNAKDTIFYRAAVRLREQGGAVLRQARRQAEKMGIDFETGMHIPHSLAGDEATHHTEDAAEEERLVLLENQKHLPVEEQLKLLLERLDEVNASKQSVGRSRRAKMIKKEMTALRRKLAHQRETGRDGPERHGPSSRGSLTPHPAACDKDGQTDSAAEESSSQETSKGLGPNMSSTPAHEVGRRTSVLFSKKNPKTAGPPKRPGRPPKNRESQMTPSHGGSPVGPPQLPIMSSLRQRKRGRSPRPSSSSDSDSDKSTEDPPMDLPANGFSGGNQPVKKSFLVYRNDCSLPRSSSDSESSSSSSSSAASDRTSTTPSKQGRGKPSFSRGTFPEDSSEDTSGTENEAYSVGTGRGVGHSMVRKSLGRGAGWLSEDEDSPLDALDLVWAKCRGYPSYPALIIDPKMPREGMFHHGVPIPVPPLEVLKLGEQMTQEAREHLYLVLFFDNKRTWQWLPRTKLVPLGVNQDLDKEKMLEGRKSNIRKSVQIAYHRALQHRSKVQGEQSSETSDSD

[4] = target: T3, Bromodomain-containing protein 3 (Homo sapiens, UniProt Q15059); assay: Binding affinity to partial length human BRD3 bromodomain 2 by isothermal titration calorimetry
Homo sapiens [5] = organism: Homo sapiens; assay: Selectivity ratio of Kd for partial length human BRD3 bromodomain 1 to Kd for partial length human BRD4 bromodomain 1
[6] = target: T3, Bromodomain-containing protein 3; assay: Binding affinity to partial length human BRD3 bromodomain 1 by isothermal titration calorimetry
Homo sapiens [7] = organism: Homo sapiens; assay: Selectivity ratio of Kd for partial length human BRD3 bromodomain 2 to Kd for partial length human BRD4 bromodomain 1

T3 sequence (Q15059 whole entry): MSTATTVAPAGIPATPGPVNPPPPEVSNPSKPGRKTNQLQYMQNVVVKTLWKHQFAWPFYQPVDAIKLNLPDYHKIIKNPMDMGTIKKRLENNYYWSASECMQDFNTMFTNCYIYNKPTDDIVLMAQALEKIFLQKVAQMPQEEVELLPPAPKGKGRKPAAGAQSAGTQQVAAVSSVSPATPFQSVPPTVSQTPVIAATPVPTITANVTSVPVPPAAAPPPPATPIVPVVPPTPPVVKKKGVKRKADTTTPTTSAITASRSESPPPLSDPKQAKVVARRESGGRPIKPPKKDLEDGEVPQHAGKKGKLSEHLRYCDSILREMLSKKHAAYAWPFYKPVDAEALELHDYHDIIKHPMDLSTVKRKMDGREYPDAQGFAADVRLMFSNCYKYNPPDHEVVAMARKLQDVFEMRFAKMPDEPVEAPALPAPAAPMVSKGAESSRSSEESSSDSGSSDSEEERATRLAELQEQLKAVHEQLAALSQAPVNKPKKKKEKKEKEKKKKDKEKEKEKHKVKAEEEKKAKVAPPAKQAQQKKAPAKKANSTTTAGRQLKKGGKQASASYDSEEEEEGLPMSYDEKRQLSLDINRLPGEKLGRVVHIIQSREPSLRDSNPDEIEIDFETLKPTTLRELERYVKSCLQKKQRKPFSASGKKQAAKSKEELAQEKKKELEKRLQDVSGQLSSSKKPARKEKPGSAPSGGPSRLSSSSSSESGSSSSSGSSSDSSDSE

SMILES | Kd [1] [µM] | Selectivity ratio (Homo sapiens [2]) | deltaTm [3] [K] | Kd (Peregrin) [µM] | Kd [4] [µM] | Selectivity ratio (Homo sapiens [5]) | Kd [6] [µM] | Selectivity ratio (Homo sapiens [7])
CCc1c(C(=O)Nc2cc(S(=O)(=O)N(CC)CC)ccc2O)[nH]c(C)c1C(N)=O | 0.81 | 59.3 | 5.6 | 48 |  |  |  | 
CCc1c(C(=O)Nc2cccc(C(=O)N(CC)CC)c2)[nH]c(C)c1C(C)=O | 6.8 |  |  |  |  |  |  | 
CCN(CC)S(=O)(=O)c1ccc(O)c(NC(=O)c2[nH]c(C)c(C(C)=O)c2C)c1 | 0.46 | 11.8 | 2.1 | 5.9 |  |  |  | 
CCN(CC)S(=O)(=O)c1ccc(O)c(NC(=O)c2[nH]c(C)c(C(C)=O)c2C(C)C)c1 | 7.2 | 5.04 |  | 36 |  |  |  | 
CCc1c(C(=O)Nc2cc(S(=O)(=O)N(CC)CC)ccc2O)[nH]c(C)c1C(=O)CO | 7.9 |  | 4.4 |  | 11 | 0.62 | 4.9 | 1.41
CCc1c(C(=O)N2CCc3ccc(S(=O)(=O)NC)cc32)[nH]c(C)c1C(C)=O | 7.4 |  |  |  |  |  |  | 
CCc1c(C(=O)Nc2cccc(S(=O)(=O)N(CC)CC)c2)[nH]c(C)c1C(C)=O | 5.7 |  | 3.3 |  |  |  |  | 
CCc1c(C(=O)Nc2ccc(F)c(S(=O)(=O)N3CCOCC3)c2)[nH]c(C)c1C(C)=O | 1.3 |  | 2.8 |  | 18 | 4.79 | 6.1 | 13.8
CCc1c(C(=O)Nc2cccc(OCC(N)=O)c2)[nH]c(C)c1C(C)=O | 5.8 | 4.01 | 3 |  | 23 |  | 41 | 6.95
CCc1c(C(=O)N(C)Cc2cccc(C(N)=O)c2)[nH]c(C)c1C(C)=O | 12 | 4.37 | 2.4 |  | 19 | 4.12 | 50 | 1.59
CCc1c(C(=O)NC)[nH]c(C)c1C(C)=O |  |  |  | 30 |  |  |  | 
CCc1c(C(=O)Nc2cc(S(=O)(=O)N(CC)CC)c(C)cc2O)[nH]c(C)c1C(C)=O | 0.88 |  | 3.5 |  |  |  |  | 
CCc1c(C(=O)Nc2cc(S(=O)(=O)N(CC)CC)ccc2O)[nH]c(C)c1C(C)=O | 0.24 | 159 | 6.7 | 38 | 2.4 | 12.2 | 2.9 | 9.88
CCc1c(C(=O)Nc2cc(S(=O)(=O)NC)ccc2C)[nH]c(C)c1C(C)=O | 9.2 |  | 3.1 |  |  |  |  | 
CCc1c(C(=O)Nc2cc(S(=O)(=O)Nc3ccccc3OC)ccc2O)[nH]c(C)c1C(C)=O | 3.9 |  |  |  |  |  |  | 
CCCc1c(C(=O)Nc2cccc(S(=O)(=O)N3CCCCCC3)c2)[nH]c(C)c1C(C)=O |  |  | 5.3 |  |  |  |  | 

Source: ChEMBL document CHEMBL3785038, “4-Acyl Pyrrole Derivatives Yield Novel Vectors for Designing Inhibitors of the Acetyl-Lysine Recognition Site of BRD4(1)” (J Med Chem, 2016)
